# Results as given in the EternaBench riboswitch data.
# System: MS2 coat protein
# Assay: apparent Kd, MS2 coat protein; higher = weaker binding; RNA-MaP array; FMN 200 µM where present
# Summary of the method: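 Green signal was scaled to red-channel RNA signal and control-cluster median Fmax, and the apparent Kd was taken as the median of filtered per-cluster binding-curve fits. The binding series used SNAP-549-labelled MS2 coat protein from 0.7 or 1.5 nM, doubling to 3 µM, on designs transcribed by stalled E. coli RNA polymerase on Illumina sequencing-chip clusters. Each series ran without and then with constant ligand in 100 mM Tris-HCl pH 7.5, 80 mM KCl, 4 mM MgCl2, BSA, DTT, yeast tRNA and Tween-20.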
# [1] = designed as: OFF switch for flavin mononucleotide, no ligand
# [2] = ligand present: flavin mononucleotide, designed as: OFF switch for flavin mononucleotide
# [3] = designed as: ON switch for flavin mononucleotide, no ligand
# [4] = ligand present: flavin mononucleotide, designed as: ON switch for flavin mononucleotide
Sequence,apparent Kd [1] [nM],apparent Kd [2] [nM],apparent Kd [3] [nM],apparent Kd [4] [nM]
AAUUAUAUACAGAAGGAGUUAUAUUAAGUAUUACUAGGAUAUGUUCACAUGAGGAUCACCCAUGUCAUAUUGGGAUUUAUUUUU,17,21.6,–,–
AAUUCACAUGAGGAUCACCCAUGUCAGGAUAUGGUGACGCGGGUUUCGGUGCGUGUUGCCAGAAGGGACGGCUG,–,115,–,–
AAUUUAAGAUGAGGAUAUUGACAUGAGGAUCACCCAUGUAUUUGGGAAUGUUUACUGAAUUCUUACAAGAAGGUAUACGAACUU,185,138,–,–
AAUUUAAUACAUGAGGAUCACCCAUGUAAUACUAGUAAGAUCUAGGAUAUCAGCUCGAUUAGAGCUGAGAAGGAGAUCACAUGU,–,–,92.9,27.9
AAUUUAAUACAUGAGGAUCACCCAUGUAAUACUAGUAAGAUCUAGGAUAUCAGCUCGUUUAGAGCUGAGAAGGAGAUCACAUGU,–,–,86.3,26
AAUUUAAUACAUGAGGAUCACCCAUGUAAUACUUGUAAGAUCAAGGAUAUCAGCUCGAAUAGAGCUGAGAAGGUGAUCACAUGU,–,–,75.9,227
AAUUUACAGACAGGAUAUACAUGAGGAUCACCCAUGUAAUCAUAUGAUAUUUUUUUUGUAUGAGUGUAGAAGGGUCAAAUAAAA,13.5,10.6,–,–
AAUUUACAGGGAGGAUAUACAUGAGGAUCACCCAUGUCAUCAUAUGAUAUUUCUUUUGUAUGAGUGUAGAAGGCCCAACUACCA,18.2,18.3,–,–
ACAAAGUGAGGAUAUGCUAUCGUACAUUAUUGUUAUCGUUUGCAGAAGGCACAUGAGGAUCACCCAUGUAAGAA,29.4,30.5,–,–
ACAAAGUGAGGAUAUGCUAUUAUACAUUAUUGUUAUUAUUUGCAGAAGGCACAUGAGGAUCACCCAUGUAAGAA,29.8,22.6,–,–
ACAAAUGGAGGAUAUACAUGAGGAUCACCCAUGUAUAUCCUACAUGUGUGAUAAUCAUGUAGAAGGCCAUUUGA,14,12.3,–,–
ACAAAUGGAGGAUAUACAUGAGGAUCACCCAUGUUUAUCCUACAUAUGUGAUAAUCAUGUAGAAGGCCAUAUGA,16.5,12.5,–,–
ACAAAUGGAGGAUAUACAUGAGGAUCACCCAUGUUUAUCCUACAUAUGUGAUACUCAUGUAGAAGGCCAUUUGA,13.1,12.6,–,–
ACAACCAGAGGAUAUGCGCAUAGAUCAGACUUUGUUUCUGAACAUGAGGAUCACCCAUGUAGAAGGCUGUAACA,34.9,33.9,–,–
ACACAGGGAGGAUAUACAUGAGGAUCACCCAUGUAGAGUGGAUUGGGAUUGCUAUCAAGUAGAAGGCUUUAGUG,56.1,122,–,–
ACACAUGAGGAUCACCCAUGUAGCUGGCGUCUGCGCCAGCCACAGGAUAUACGGCAAAACAAACCGUAGAAGGGUGAUAAACAC,–,–,80.1,31.8
ACAGCGAUGGUUAGGAUAUCCACGAGUACUUCGUCGGAGAAGGAACAUGAGGAUCACCCAUGUAGAUCCCAGGG,146,319,–,–
ACAGCGGCAGGAUAUGCAUGCUCCGACUUAUGCCGACAAAGACAUGAGGAUCACCCAUGUAGAAGGGCCAGCGG,23.1,22.8,–,–
ACAGCGUGAGGAUAUACAUGAGGAUCACCCAUGUGUGGCAGGUUAUCCUGUCAUAAGUGUAGAAGGCACGCUGU,44.4,93.9,–,–

Sequence,apparent Kd [1] [nM],apparent Kd [2] [nM],apparent Kd [3] [nM],apparent Kd [4] [nM]
ACAGUAAACGAAGGAUAUGGUUACAUGAGGAUCACCCAUGUAAUGGUUGUGAUAUUGAUUAAGUUCCAGAAGGUCGUAUACUUA,190,272,–,–
ACAGUGCGAGGAUAUACAUGAGGAUCACCCAUGUGAGAGAAAUAAGUGAGGAAGAAAAGUAGAAGGCGCGUUGA,75.5,91.7,–,–
ACAUGAGGAUCACCCAUGUAGAAUGGAGAAGGUAGAUACUUGUGACUCUCCCAUGUACAUAGGACUGAGGAUAUUCUAAUAAUU,–,–,49.6,40.2
ACAUGAGGAUCACCCAUGUAUACAUAGGAUAUUGGUGAUCAGGCAUGUUUUACAGGAUAUGUCUGCGAGAAGGAUGCAAGUUGU,–,–,633,346
ACAUGAGGAUCACCCAUGUGACCACAAUGGCUGAUGUAACAACAGGAUAUUCGUGAAUAUCUAACGAAGAAGGGUUAUGACUGG,71.4,65.2,–,–
ACAUGAGGAUCACCCAUGUUAUGUUGGGUACUAAAUUAUUCGUAGGAUAUCGUAGCUAGUUUGUGCGAGAAGGACGCAGUUUUU,257,277,–,–
ACAUGAGGAUCACCCAUGUUCACAUAGGAUAUUGAUUAUAUUGGUUUAAGAAUAGUAAUUGACCUCAAGAAGGAUGCCUGAUCU,–,–,15.3,12.2
ACAUGAGGAUCACCCAUGUUCACAUAGGAUAUUGAUUAUAUUGGUUUUUGAAUAGUAAUUAACCUCAAGAAGGAUGCCUGAUCU,–,–,11.6,9.34
ACAUGAGGAUCACCCAUGUUGACAUAGGAUAUACAACAUUAGUUUCAUUCAUGUAAACUUUGAUAGUAGAAGGAUGGUACAUGA,13.2,13,–,–
ACAUGAGGAUCACCCAUGUUUUUUGGGUACUUUUGUUUCUGCAAGGAUAUGCAUUAUUUAUAUACGCAGAAGGUGCAUUACUUC,573,708,–,–
ACAUGAUAUGUAGGAUAUCACAACAUGAGUUUUAAUAUUGUUAUUUAGGAUUGAGAAGGACAUUUACAUGAGGAUCACCCAUGU,17.5,14.6,–,–
ACAUGAUAUGUAGGAUAUCACAUUAAUUGAUUAAUAUAUGAAUAUAGAAUUUGAGAAGGACAUUUACAUGAGGAUCACCCAUGU,15.7,10.8,–,–
ACAUGAUCAGGAUAUACAUGAGGAUCACCCAUGUAUUUCAAAAAGGGACUUUCUUUAUGUAGAAGGGAUCUUGU,15.8,43.1,–,–
ACAUGUAAUACAGGAUAUGUUAUACAUUAAUCAAUCAGUUAUUAUGAUUAUACAGAAGGGUAUACAUGAGGAUCACCCAUGUUA,19.7,26.2,–,–
ACAUUUAAUACAGGAUAUGUUAGUAUACAGUUGAUUGGUUAUUACAUUAUAACAGAAGGGUAGAACAUGAGGAUCACCCAUGUA,–,–,153,73.2
ACAUUUAAUACAGGAUAUGUUGGUAUACAAUAGAUUGGUUAUAACACAUCAACAGAAGGGUAGAACAUGAGGAUCACCCAUGUA,–,–,53.6,23.3
ACCAAGCGAGGAUAUACUUAGAUUUUUUCGUUUAGUCUCGAACAUGAGGAUCACCCAUGUAGAAGGUGCUUCAC,47.8,46.5,–,–
ACCAAUGGAGGAUAUACAUGAGGAUCACCCAUGUAUAACCUACAUAGGUGAAAAUUAUGUAGAAGGCCAUUGGA,14.6,13.4,–,–
ACCAUUUACUAGUUUUCUAUACAUGAGGAUCACCCAUGUUUUUAGGAUAUCAGCGUGAAACACGCUGAGAAGGAAGAACAAUCG,19.1,24.6,–,–

Sequence,apparent Kd [1] [nM],apparent Kd [2] [nM],apparent Kd [3] [nM],apparent Kd [4] [nM]
ACCUCGUACACAGGAUAUGAUUACUUGCAGCCUGCGUUGACAUGAGGAUCACCCAUGUGGACUGAUCAGAAGGGUGAACGGAAG,–,–,–,112
ACGACGAAAAUCGAACGAUGUAGCAGAAGGACAUGAGGAUCACCCAUGUAAAAUGUAACAGCCAUGUAGGAUAUGCUACAUCGA,40.9,272,–,–
ACGACGAAAGUCGAACGAUGUAGCAGAAGGACAUGAGGAUCACCCAUGUAAAAUGUAACAGCCAUGUAGGAUAUGCUACAUCGA,31.3,238,–,–
ACGCCCUGAGGAUAUCUUAUCCCGUACAUGAGGAUCACCCAUGUUUUCCUCCGGGCUCCGAGAGAAGGCAGGCCCA,42.2,75.9,–,–
ACGCGAUGGGAGAAGGUACUUUAAAAUAUUUCCACAUGAGGAUCACCCAUGUAAGGAUAUCCCAUCGUUAAAUAUUAUACAGCA,7.07,5.91,–,–
ACGCUUUGGGAGAAGGUACUUUAAAAUAUUUCCACAUGAGGAUCACCCAUGUAAGGAUAUCCCAUCGUUAAAUAUUAUACAGCA,8.91,6.88,–,–
ACGGAGCUAGGAUAUACAUGAGGAUCACCCAUGUAUGAUGCGGCGCCCUUUUGCGCCUGUAGAAGGAGCACCGU,15.9,16.5,–,–
ACGUAAAUUCGAGGAUAUCGGUGAUAUAAUUUACGAGAAGGCGAUAAUUGUGAUAAACUUAUAGACAUGAGGAUCACCCAUGUA,–,–,42.7,37.9
ACGUGUCGUGUAGGAUAUGACACAGGAAACUGGUCAGAAGGACAUGAGGAUCACCCAUGUAAAAUGUUCAAGAAUGACGUAUGC,58.6,105,–,–
ACGUUCAAAGGAUAUACAUGAGGAUCACCCAUGUCCGUCAUGCAAGCGACGGUUUGCUGUAGAAGGUUGAACGC,22.4,114,–,–
ACGUUUUAUGCAGGAUAUUGACUUAUAUUUAAACAAGAAGGGCAAUACAUGAGGAUCACCCAUGUUAUCAUGGUAUUUAAGUUC,82.2,53.9,–,–
ACUACGAUAGCGAUAUGAUCGAGAGAUCAUGUCGCUAAAUUUAGAAGGACAUGAGGAUCACCCAUGUAGGAUAUGGGUCGUAGA,–,–,28,9.62
ACUAGGCGAGGAUAUACAUGCUUAACACAGCGAAAGCUGUGACAUGAGGAUCACCCAUGUAGAAGGCGCAAAUA,54.1,365,–,–
ACUAUACGAGGAUAUACUGACGGGCCUCAGGCAUACAUCAGACAUGAGGAUCACCCAUGUAGAAGGCGUAUACU,104,40.6,–,–
ACUCGAUUUUUGGGUAUACUAUAUGAGGAUAUCAUACAUCUAUACAUGAGGAUCACCCAUGUGACUGAGAAGGCAUAUAUAAUA,–,–,18.8,9.15
ACUGGUCGAGGAUAUACAAUCGUGCUUCGGCACGUAAGAUCACAUGAGGAUCACCCAUGUAGAAGGCGACCAGU,60.3,743,–,–
ACUGGUCGAGGAUAUACAUGAGGAUCACCCAUGUGAUUAGCAGUCCUCGGACUGCAAUGUAGAAGGCGACCAGU,370,842,–,–
ACUGGUCGAGGAUAUGCAAUCGUGCUUCGGCACGUAAGGUCACAUGAGGAUCACCCAUGUAGAAGGCGACCAGU,17.2,36.4,–,–
